In ChEMBL document CHEMBL4321857, “Synthesis and Pharmacological Evaluation of Triazolopyrimidinone Derivatives as Noncompetitive, Intracellular Antagonists for CC Chemokine Receptors 2 and 5” (J Med Chem, 2019):
Calls of active or inactive are those of the source. The rule behind the calls is not given here.

Experiments:
[1] = target: T1, C-C chemokine receptor type 2 (Homo sapiens, UniProt P41597); assay: Displacement of [3H]-CCR2-RA-[R] from human CCR2 expressed in human U2OS cells incubated for 2 hrs by scintillation spectrometric method; format: cell-based
Target sequence in this assay (P41597 whole entry): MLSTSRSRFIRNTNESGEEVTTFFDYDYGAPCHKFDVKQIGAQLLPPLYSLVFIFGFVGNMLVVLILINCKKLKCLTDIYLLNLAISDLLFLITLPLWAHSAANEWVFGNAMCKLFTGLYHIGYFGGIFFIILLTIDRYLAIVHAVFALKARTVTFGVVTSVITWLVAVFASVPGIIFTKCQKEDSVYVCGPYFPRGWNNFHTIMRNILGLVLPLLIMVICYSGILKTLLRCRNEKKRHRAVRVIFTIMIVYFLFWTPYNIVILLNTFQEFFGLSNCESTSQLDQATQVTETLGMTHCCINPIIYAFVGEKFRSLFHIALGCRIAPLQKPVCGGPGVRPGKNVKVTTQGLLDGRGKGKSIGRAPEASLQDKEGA

[2] = target: T2, C-C chemokine receptor type 5 (Homo sapiens, UniProt P51681); assay: Antagonist activity at human TEV cleavage site-linked CCR5 expressed in human U2OS cells harboring beta-lactamase reporter gene assessed as inhibition of CCL3-induced beta-arrestin recruitment at 1 uM incubated for 30 mins followed by CCL3 stimulation and measured after 16 hrs by Tango assay relative to control; format: cell-based
Target sequence in this assay (P51681 whole entry, looked up): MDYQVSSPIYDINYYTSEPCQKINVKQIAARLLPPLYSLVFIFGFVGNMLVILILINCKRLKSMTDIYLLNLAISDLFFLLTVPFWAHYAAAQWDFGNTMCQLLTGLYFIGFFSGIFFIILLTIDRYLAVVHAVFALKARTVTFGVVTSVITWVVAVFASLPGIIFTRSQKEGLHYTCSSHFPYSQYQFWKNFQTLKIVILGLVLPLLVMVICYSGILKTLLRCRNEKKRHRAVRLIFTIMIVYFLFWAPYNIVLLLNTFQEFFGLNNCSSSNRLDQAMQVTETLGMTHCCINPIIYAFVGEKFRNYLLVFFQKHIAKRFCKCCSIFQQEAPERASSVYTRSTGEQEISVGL

[3] = target: T2, C-C chemokine receptor type 5; assay: Antagonist activity at human TEV cleavage site-linked CCR5 expressed in human U2OS cells harboring beta-lactamase reporter gene assessed as inhibition of CCL3-induced beta-arrestin recruitment incubated for 30 mins followed by CCL3 stimulation and measured after 16 hrs by Tango assay; format: cell-based
Target sequence in this assay (P51681 whole entry): as the sequence (P51681 whole entry, looked up) above

[4] = target: T2, C-C chemokine receptor type 5; assay: Non-competitive insurmountable antagonist activity at human CCR5 expressed in human U2OS cell membranes assessed as Emax for CCL3-stimulated [35S]GTPgammaS binding at 300 nM preincubated for 30 mins followed by [35S]GTPgammaS addition and measured after 90 mins (reference value: 108 +/- 2%); format: functional
Target sequence in this assay (P51681 whole entry, looked up): as above

[5] = target: T2, C-C chemokine receptor type 5; assay: Non-competitive insurmountable antagonist activity at human CCR5 expressed in human U2OS cell membranes assessed as Emax for CCL3-stimulated [35S]GTPgammaS binding at 30 nM preincubated for 30 mins followed by [35S]GTPgammaS addition and measured after 90 mins (reference value: 108 +/- 2%); format: functional
Target sequence in this assay (P51681 whole entry, looked up): as above

[6] = target: T1, C-C chemokine receptor type 2; assay: Non-competitive insurmountable antagonist activity at human CCR2 expressed in human U2OS cell membranes assessed as Emax for CCL2-stimulated [35S]GTPgammaS binding at 3 nM preincubated for 30 mins followed by [35S]GTPgammaS addition and measured after 90 mins (reference value: 107 +/- 2%); format: functional
Target sequence in this assay (P41597 whole entry, looked up): as the sequence (P41597 whole entry) above

[7] = species: Homo sapiens; assay: Selectivity ratio of IC50 for human TEV cleavage site-linked CCR5 expressed in human U2OS cells to IC50 for human TEV cleavage site-linked CCR2b expressed in human U2OS cells; format: cell-based
[8] = target: T1, C-C chemokine receptor type 2; assay: Non-competitive insurmountable antagonist activity at human CCR2 expressed in human U2OS cell membranes assessed as Emax for CCL2-stimulated [35S]GTPgammaS binding at 1 nM preincubated for 30 mins followed by [35S]GTPgammaS addition and measured after 90 mins (reference value: 107 +/- 2%); format: functional
Target sequence in this assay (P41597 whole entry, looked up): as the sequence (P41597 whole entry) above

[9] = target: T1, C-C chemokine receptor type 2; assay: Antagonist activity at human TEV cleavage site-linked CCR2b expressed in human U2OS cells harboring beta-lactamase reporter gene assessed as inhibition of CCL2-induced beta-arrestin recruitment incubated for 30 mins followed by CCL2 stimulation and measured after 16 hrs by Tango assay; format: cell-based
How it was run: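 Tango CCR2b-bla U2OS cells: 10 000 cells/well in FreeStyle medium, 30 min preincubation at room temperature with increasing antagonist concentrations (DMSO ≤0.5%), then 16 h with CCL2 at EC80 (5 nM), 37 °C, 5% CO2. LiveBLAzer-FRET B/G substrate 2 h at room temperature; 460/535 nm emission ratio at 400 nm excitation. IC50 by nonlinear regression.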
Target sequence in this assay (P41597 whole entry): as above

[10] = target: T2, C-C chemokine receptor type 5; assay: Non-competitive insurmountable antagonist activity at human CCR5 expressed in human U2OS cell membranes assessed as Emax for CCL3-stimulated [35S]GTPgammaS binding at 100 nM preincubated for 30 mins followed by [35S]GTPgammaS addition and measured after 90 mins (reference value: 108 +/- 2%); format: functional
Target sequence in this assay (P51681 whole entry, looked up): as the sequence (P51681 whole entry, looked up) above

[11] = target: T1, C-C chemokine receptor type 2; assay: Inverse agonist activity at human CCR2 assessed as reduction in [35S]GTPgammaS binding at 1 uM relative to control; format: functional; parameters: scale not given: the % may be the effect or the level left
Target sequence in this assay (P41597 whole entry, looked up): as the sequence (P41597 whole entry) above

[12] = target: T1, C-C chemokine receptor type 2; assay: Non-competitive insurmountable antagonist activity at human CCR2 expressed in human U2OS cell membranes assessed as Emax for CCL2-stimulated [35S]GTPgammaS binding at 10 nM preincubated for 30 mins followed by [35S]GTPgammaS addition and measured after 90 mins (reference value: 107 +/- 2%); format: functional
Target sequence in this assay (P41597 whole entry, looked up): as the sequence (P41597 whole entry) above

[13] = target: T2, C-C chemokine receptor type 5; assay: Non-competitive insurmountable antagonist activity at human CCR5 expressed in human U2OS cell membranes assessed as Emax for CCL3-stimulated [35S]GTPgammaS binding at 1000 nM preincubated for 30 mins followed by [35S]GTPgammaS addition and measured after 90 mins (reference value: 108 +/- 2%); format: functional
Target sequence in this assay (P51681 whole entry, looked up): as the sequence (P51681 whole entry, looked up) above

[14] = target: T1, C-C chemokine receptor type 2; assay: Non-competitive insurmountable antagonist activity at human CCR2 expressed in human U2OS cell membranes assessed as Emax for CCL2-stimulated [35S]GTPgammaS binding at 30 nM preincubated for 30 mins followed by [35S]GTPgammaS addition and measured after 90 mins (reference value: 107 +/- 2%); format: functional
Target sequence in this assay (P41597 whole entry, looked up): as the sequence (P41597 whole entry) above

[15] = target: T1, C-C chemokine receptor type 2; assay: Non-competitive insurmountable antagonist activity at human CCR2 expressed in human U2OS cell membranes assessed as Emax for CCL2-stimulated [35S]GTPgammaS binding at 100 nM preincubated for 30 mins followed by [35S]GTPgammaS addition and measured after 90 mins (reference value: 107 +/- 2%); format: functional
Target sequence in this assay (P41597 whole entry, looked up): as the sequence (P41597 whole entry) above

[16] = target: T1, C-C chemokine receptor type 2; assay: Antagonist activity at CCR2b in human THP1 cells assessed as inhibition of human MCP1 induced calcium flux by fluo-4 dye based fluorescence assay; format: functional, cell-based
Target sequence in this assay (P41597 whole entry): as above

Structure (SMILES) | Ki ([1]; read-out: Ki) | inhibition [2] | also measured
Nc1nc2[nH]c(C3CC3)c(Cc3cccc(C(F)(F)F)c3)c(=O)n2n1 | 5.9 nM | 36% | Ki ([1]; read-out: pKi (converted)): 5.5 nM
Nc1nc2[nH]c(C3CC3)c(Cc3ccc(Cl)c(Cl)c3)c(=O)n2n1 | 0.4 nM | > 70% | IC50 ([3]; read-out: pIC50 (converted)): 214 nM
CC(C)c1[nH]c2nc(N)nn2c(=O)c1Cc1ccc(Cl)c(Br)c1 | 0.4 nM | > 70% | Emax [4]: 35%; Emax [5]: 81%; Emax [6]: 51%; Ratio IC50 [7]: 29; IC50 ([3]; read-out: pIC50 (converted)): 112 nM; Emax [8]: 72%; IC50 [9]: 4 nM; Emax [10]: 58%; Activity [11]: 7 to 8%; Emax [12]: 33%
Nc1nc2[nH]c(C3CC3)c(Cc3cccc(F)c3)c(=O)n2n1 | 3.4 nM | 43% | –
Nc1nc2[nH]c(CCc3ccccc3)c(Cc3cccc(Cl)c3)c(=O)n2n1 | 52.3 nM | – | Ki ([1]; read-out: pKi (converted)): 51.3 nM
Nc1nc2[nH]c(C3CC3)c(Cc3ccc(F)cc3)c(=O)n2n1 | 4.1 nM | 31% | –
Cc1ccc(-c2[nH]c3nc(N)nn3c(=O)c2Cc2cccc(Cl)c2)cc1 | 159 nM | – | Ki ([1]; read-out: pKi (converted)): 155 nM
Cc1ccc(-c2ccc3c(c2)C=C(C(=O)Nc2ccc(C[N+](C)(C)C4CCOCC4)cc2)CCC3)cc1 | – | Active | IC50 ([3]; read-out: IC50): 6 nM
CC(C)c1[nH]c2nc(N)nn2c(=O)c1Cc1cccc(Cl)c1Cl | 1.6 nM | > 70% | Emax [4]: 56%; Ratio IC50 [7]: 4; Emax [13]: 25%; Emax [14]: 75%; IC50 ([3]; read-out: pIC50 (converted)): 81.3 nM; Emax [15]: 50%; IC50 [9]: 21 nM; Emax [10]: 79%; Activity [11]: 7 to 8%; Emax [12]: 91%
CC(=O)C1=C(O)C(=O)N(c2ccc(Cl)cc2F)[C@@H]1C1CCCCC1 | – | < 50% | IC50 ([3]; read-out: IC50): 703 nM
Nc1nc2[nH]c(-c3ccccc3)c(Cc3cccc(Cl)c3)c(=O)n2n1 | 26.7 nM | – | –
CC(C)c1[nH]c2nc(N)nn2c(=O)c1Cc1cc(Br)cc(Br)c1 | 2.1 nM | 64% | –
Nc1nc2[nH]c(C3CC3)c(Cc3ccc(Cl)cc3)c(=O)n2n1 | 1.8 nM | 31% | –
COc1cccc(Cc2c(C3CC3)[nH]c3nc(N)nn3c2=O)c1 | 13 nM | – | –
Nc1nc2[nH]c(C3CC3)c(Cc3ccccc3)c(=O)n2n1 | 5.9 nM | 35% | Ki ([1]; read-out: pKi (converted)): 5.37 nM
CC(C)c1[nH]c2nc(N)nn2c(=O)c1Cc1cc(Cl)cc(Cl)c1 | 2.2 nM | > 70% | IC50 ([3]; read-out: pIC50 (converted)): 324 nM
Cc1nc2[nH]c(C3CC3)c(Cc3cccc(Cl)c3)c(=O)n2n1 | 3.5 nM | 35% | –
CCc1[nH]c2nc(N)nn2c(=O)c1Cc1cccc(Cl)c1 | 4 nM | 29% | –
CCCc1[nH]c2nc(N)nn2c(=O)c1Cc1cccc(Cl)c1 | 3.6 nM | 64% | Ki ([1]; read-out: pKi (converted)): 3.47 nM
Nc1nc2[nH]c(C3CCCC3)c(Cc3cccc(Cl)c3)c(=O)n2n1 | 1.6 nM | > 70% | IC50 ([3]; read-out: pIC50 (converted)): 372 nM
CC(C)c1[nH]c2nc(N)nn2c(=O)c1Cc1cc(Cl)ccc1Cl | 22.5 nM | 20% | –

Structure (SMILES) | Ki ([1]; read-out: Ki) | inhibition [2] | also measured
COc1ccc(Cc2c(C3CC3)[nH]c3nc(N)nn3c2=O)cc1 | 20.9 nM | – | –
CC(C)c1[nH]c2nc(N)nn2c(=O)c1Cc1cccc(Cl)c1 | 1.9 nM | > 70% | IC50 ([3]; read-out: pIC50 (converted)): 275 nM
CCCCc1[nH]c2nc(N)nn2c(=O)c1Cc1cccc(Cl)c1 | 2.3 nM | > 70% | IC50 ([3]; read-out: pIC50 (converted)): 513 nM
Nc1nc2[nH]c(C3CC3)c(Cc3cccc(Br)c3)c(=O)n2n1 | 0.9 nM | 60% | Ki ([1]; read-out: pKi (converted)): 0.832 nM
CCCCCCCc1[nH]c2nc(N)nn2c(=O)c1Cc1cccc(Cl)c1 | 178 nM | – | Ki ([1]; read-out: pKi (converted)): 174 nM
CCCCCCc1[nH]c2nc(N)nn2c(=O)c1Cc1cccc(Cl)c1 | 22 nM | – | –
O=c1c(Cc2cccc(Cl)c2)c(C2CC2)[nH]c2ncnn12 | 1.7 nM | 60% | –
Cc1[nH]c2nc(N)nn2c(=O)c1Cc1cccc(Cl)c1 | 17.2 nM | – | Ki ([1]; read-out: pKi (converted)): 16.6 nM
CC[C@@H](c1ccc(F)c(F)c1)n1c(C(=O)OC)c(-c2ccno2)[nH]c1=S | – | < 50% | –
Cc1ccccc1Cc1c(C2CC2)[nH]c2nc(N)nn2c1=O | 15.7 nM | 28% | –
Nc1nc2[nH]c(C3CC3)c(Cc3ccc(Br)cc3)c(=O)n2n1 | 1.5 nM | 14% | –
CC(C)c1[nH]c2nc(N)nn2c(=O)c1Cc1ccc(Cl)c(Cl)c1 | 0.6 nM | > 70% | IC50 ([3]; read-out: pIC50 (converted)): 123 nM
CCCCCc1[nH]c2nc(N)nn2c(=O)c1Cc1cccc(Cl)c1 | 7.2 nM | 38% | –
Cc1ccc(Cc2c(C3CC3)[nH]c3nc(N)nn3c2=O)cc1 | 3.5 nM | – | –
O=C(O)c1ccccc1Oc1ccc(Cl)cc1NS(=O)(=O)c1ccc(Cl)c(Cl)c1 | – | < 50% | –
Nc1nc2[nH]c(C3CC3)c(Cc3cccc(I)c3)c(=O)n2n1 | 0.9 nM | 66% | –
Cc1cccc(Cc2c(C3CC3)[nH]c3nc(N)nn3c2=O)c1 | 2.5 nM | 62% | –
CCC(CC)Cc1[nH]c2nc(N)nn2c(=O)c1Cc1cccc(Cl)c1 | 6.4 nM | 29% | –
Nc1nc2[nH]c(C3CC3)c(Cc3cccc(Cl)c3)c(=O)n2n1 | 1.3 nM | > 70% | IC50 [16]: 16 to 20 nM; IC50 ([3]; read-out: pIC50 (converted)): 575 nM; IC50 [9]: 10 nM
Nc1nc2[nH]c(C3CC3)c(Cc3ccccc3Cl)c(=O)n2n1 | 14.5 nM | 27% | –
COc1ccccc1Cc1c(C2CC2)[nH]c2nc(N)nn2c1=O | 105 nM | – | –
